Experimental data reported in ChEMBL document CHEMBL1781959, “Synthesis and in vitro antitumor activity of substituted quinazoline and quinoxaline derivatives: search for anticancer agent” (Eur J Med Chem, 2011).

Test system: MDA-MB-231
Assay: Anticancer activity against human MDA-MB-231 cells assessed as cell growth promotion at 10^-5 M after 48 hrs by SRB assay relative to control
Format: functional
For Oc1ccc(/C=C/c2nc3ccccc3nc2SCc2nc3ccccc3[nH]2)cc1, the Activity was 95.18%.

Test system: K562
Assay: Anticancer activity against human K562 cells assessed as cell growth promotion at 10^-5 M after 48 hrs by SRB assay relative to control
Format: functional
For Oc1ccc(/C=C/c2nc3ccccc3nc2SCc2nc3ccccc3[nH]2)cc1, the Activity was 107%.

Test system: SF-268
Assay: Anticancer activity against human SF268 cells assessed as cell growth promotion at 10^-5 M after 48 hrs by SRB assay relative to control
Format: functional
For Oc1ccc(/C=C/c2nc3ccccc3nc2SCc2nc3ccccc3[nH]2)cc1, the Activity was 91.53%.

Test system: SW-620
Assay: Anticancer activity against human SW620 cells assessed as cell growth promotion at 10^-5 M after 48 hrs by SRB assay relative to control
Format: functional
For Oc1ccc(/C=C/c2nc3ccccc3nc2SCc2nc3ccccc3[nH]2)cc1, the Activity was 95.64%.

Test system: CCRF-CEM
Assay: Anticancer activity against human CCRF-CEM cells assessed as cell growth promotion at 10^-5 M after 48 hrs by SRB assay relative to control
Format: functional
For Oc1ccc(/C=C/c2nc3ccccc3nc2SCc2nc3ccccc3[nH]2)cc1, the Activity was 77.99%.

Test system: RXF 393
Assay: Anticancer activity against human RXF393 cells assessed as cell growth promotion at 10^-5 M after 48 hrs by SRB assay relative to control
Format: functional
For Oc1ccc(/C=C/c2nc3ccccc3nc2SCc2nc3ccccc3[nH]2)cc1, the Activity was 106%.

Test system: NCI-H23
Assay: Anticancer activity against human NCI-H23 cells assessed as cell growth promotion at 10^-5 M after 48 hrs by SRB assay relative to control
Format: functional
For Oc1ccc(/C=C/c2nc3ccccc3nc2SCc2nc3ccccc3[nH]2)cc1, the Activity was 102%.

Test system: OVCAR-5
Assay: Anticancer activity against human OVCAR5 cells assessed as cell growth promotion at 10^-5 M after 48 hrs by SRB assay relative to control
Format: functional
Work on Oc1ccc(/C=C/c2nc3ccccc3nc2SCc2nc3ccccc3[nH]2)cc1 yielded an Activity of 102%.

Test system: SR
Assay: Anticancer activity against human SR cells assessed as cell growth promotion at 10^-5 M after 48 hrs by SRB assay relative to control
Format: functional
Oc1ccc(/C=C/c2nc3ccccc3nc2SCc2nc3ccccc3[nH]2)cc1 gave an Activity of 99.18%.

Test system: not listed separately
Assay: Anticancer activity against human Hs 578T cells assessed as cell growth promotion at 10^-5 M after 48 hrs by SRB assay relative to control
Format: functional
In the case of Oc1ccc(/C=C/c2nc3ccccc3nc2SCc2nc3ccccc3[nH]2)cc1, the Activity is reported as 110%.

Test system: KM12
Assay: Anticancer activity against human KM12 cells assessed as cell growth promotion at 10^-5 M after 48 hrs by SRB assay relative to control
Format: functional
In the case of Oc1ccc(/C=C/c2nc3ccccc3nc2SCc2nc3ccccc3[nH]2)cc1, the Activity is reported as 98.91%.

Test system: HL-60(TB)
Assay: Anticancer activity against human HL-60(TB) cells assessed as cell growth promotion at 10^-5 M after 48 hrs by SRB assay relative to control
Format: functional
Outline: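 NCI-60 single-dose screen: compound at 10^-5 M, 48 h at 37 °C, 5% CO2; cells grown in RPMI 1640 with 5% FBS and 2 mM L-glutamine, pre-incubated 24 h before dosing. Adherent cells fixed with cold TCA; endpoint is sulforhodamine B protein staining. Percent growth of treated cells is reported relative to untreated control.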
Work on Oc1ccc(/C=C/c2nc3ccccc3nc2SCc2nc3ccccc3[nH]2)cc1 yielded an Activity of 84.38%.

Test system: UO-31
Assay: Anticancer activity against human UO31 cells assessed as cell growth promotion at 10^-5 M after 48 hrs by SRB assay relative to control
Format: functional
Work on Oc1ccc(/C=C/c2nc3ccccc3nc2SCc2nc3ccccc3[nH]2)cc1 yielded an Activity of 85.96%.

Test system: OVCAR-3
Assay: Anticancer activity against human OVCAR3 cells assessed as cell growth promotion at 10^-5 M after 48 hrs by SRB assay relative to control
Format: functional
With Oc1ccc(/C=C/c2nc3ccccc3nc2SCc2nc3ccccc3[nH]2)cc1 the Activity was 102%.

Test system: HCT-15
Assay: Anticancer activity against human HCT15 cells assessed as cell growth promotion at 10^-5 M after 48 hrs by SRB assay relative to control
Format: functional
Molecule Oc1ccc(/C=C/c2nc3ccccc3nc2SCc2nc3ccccc3[nH]2)cc1 has an Activity of 96.67%.

Test system: SNB-19
Assay: Anticancer activity against human SNB19 cells assessed as cell growth promotion at 10^-5 M after 48 hrs by SRB assay relative to control
Format: functional
With Oc1ccc(/C=C/c2nc3ccccc3nc2SCc2nc3ccccc3[nH]2)cc1 the Activity was 97.81%.

Test system: UACC-62
Assay: Anticancer activity against human UACC62 cells assessed as cell growth promotion at 10^-5 M after 48 hrs by SRB assay relative to control
Format: functional
With Oc1ccc(/C=C/c2nc3ccccc3nc2SCc2nc3ccccc3[nH]2)cc1 the Activity was 96.99%.

Test system: U-251
Assay: Anticancer activity against human U251 cells assessed as cell growth promotion at 10^-5 M after 48 hrs by SRB assay relative to control
Format: functional
Work on Oc1ccc(/C=C/c2nc3ccccc3nc2SCc2nc3ccccc3[nH]2)cc1 yielded an Activity of 95.56%.

Test system: 786-0
Assay: Anticancer activity against human 786-0 cells assessed as cell growth promotion at 10^-5 M after 48 hrs by SRB assay relative to control
Format: functional
Work on Oc1ccc(/C=C/c2nc3ccccc3nc2SCc2nc3ccccc3[nH]2)cc1 yielded an Activity of 94.31%.

Test system: HOP-62
Assay: Anticancer activity against human HOP62 cells assessed as cell growth promotion at 10^-5 M after 48 hrs by SRB assay relative to control
Format: functional
Oc1ccc(/C=C/c2nc3ccccc3nc2SCc2nc3ccccc3[nH]2)cc1 showed an Activity of 101%.

Test system: M14
Assay: Anticancer activity against human M14 cells assessed as cell growth promotion at 10^-5 M after 48 hrs by SRB assay relative to control
Format: functional
Work on Oc1ccc(/C=C/c2nc3ccccc3nc2SCc2nc3ccccc3[nH]2)cc1 yielded an Activity of 100%.

Test system: EKVX
Assay: Anticancer activity against human EKVX cells assessed as cell growth promotion at 10^-5 M after 48 hrs by SRB assay relative to control
Format: functional
With Oc1ccc(/C=C/c2nc3ccccc3nc2SCc2nc3ccccc3[nH]2)cc1 the Activity was 92.68%.

Test system: CAKI-1
Assay: Anticancer activity against human Caki1 cells assessed as cell growth promotion at 10^-5 M after 48 hrs by SRB assay relative to control
Format: functional
Molecule Oc1ccc(/C=C/c2nc3ccccc3nc2SCc2nc3ccccc3[nH]2)cc1 has an Activity of 76.71%.

Test system: NCI-H460
Assay: Anticancer activity against human NCI-H460 cells assessed as cell growth promotion at 10^-5 M after 48 hrs by SRB assay relative to control
Format: functional
In the case of Oc1ccc(/C=C/c2nc3ccccc3nc2SCc2nc3ccccc3[nH]2)cc1, the Activity is reported as 95.51%.

Test system: UACC-257
Assay: Anticancer activity against human UACC257 cells assessed as cell growth promotion at 10^-5 M after 48 hrs by SRB assay relative to control
Format: functional
For Oc1ccc(/C=C/c2nc3ccccc3nc2SCc2nc3ccccc3[nH]2)cc1, the Activity was 117%.

Test system: MOLT-4
Assay: Anticancer activity against human MOLT4 cells assessed as cell growth promotion at 10^-5 M after 48 hrs by SRB assay relative to control
Format: functional
Oc1ccc(/C=C/c2nc3ccccc3nc2SCc2nc3ccccc3[nH]2)cc1 showed an Activity of 75.47%.

Test system: SK-MEL-5
Assay: Anticancer activity against human SK-MEL-5 cells assessed as cell growth promotion at 10^-5 M after 48 hrs by SRB assay relative to control
Format: functional
With Oc1ccc(/C=C/c2nc3ccccc3nc2SCc2nc3ccccc3[nH]2)cc1 the Activity was 95.26%.

Test system: Malme-3M
Assay: Anticancer activity against human MALME-3M cells assessed as cell growth promotion at 10^-5 M after 48 hrs by SRB assay relative to control
Format: functional
Oc1ccc(/C=C/c2nc3ccccc3nc2SCc2nc3ccccc3[nH]2)cc1 showed an Activity of 86.88%.

Test system: MDA-MB-435
Assay: Anticancer activity against human MDA-MB-435 cells assessed as cell growth promotion at 10^-5 M after 48 hrs by SRB assay relative to control
Format: functional
Work on Oc1ccc(/C=C/c2nc3ccccc3nc2SCc2nc3ccccc3[nH]2)cc1 yielded an Activity of 96.11%.

Test system: SN12C
Assay: Anticancer activity against human SN12C cells assessed as cell growth promotion at 10^-5 M after 48 hrs by SRB assay relative to control
Format: functional
In the case of Oc1ccc(/C=C/c2nc3ccccc3nc2SCc2nc3ccccc3[nH]2)cc1, the Activity is reported as 94.78%.

Test system: HCT-116
Assay: Anticancer activity against human HCT116 cells assessed as cell growth promotion at 10^-5 M after 48 hrs by SRB assay relative to control
Format: functional
Work on Oc1ccc(/C=C/c2nc3ccccc3nc2SCc2nc3ccccc3[nH]2)cc1 yielded an Activity of 89.77%.

Test system: A498
Assay: Anticancer activity against human A498 cells assessed as cell growth promotion at 10^-5 M after 48 hrs by SRB assay relative to control
Format: functional
For Oc1ccc(/C=C/c2nc3ccccc3nc2SCc2nc3ccccc3[nH]2)cc1, the Activity was 88.72%.

Test system: NCI/ADR-RES
Assay: Anticancer activity against human NCI/ADR-RES cells assessed as cell growth promotion at 10^-5 M after 48 hrs by SRB assay relative to control
Format: functional
Oc1ccc(/C=C/c2nc3ccccc3nc2SCc2nc3ccccc3[nH]2)cc1 showed an Activity of 100%.

Test system: HT-29
Assay: Anticancer activity against human HT-29 cells assessed as cell growth promotion at 10^-5 M after 48 hrs by SRB assay relative to control
Format: functional
Work on Oc1ccc(/C=C/c2nc3ccccc3nc2SCc2nc3ccccc3[nH]2)cc1 yielded an Activity of 86.49%.

Test system: not listed separately
Assay: Anticancer activity against human […] cells assessed as cell growth promotion at 10^-5 M after 48 hrs by SRB assay relative to control
Format: functional
Molecule Oc1ccc(/C=C/c2nc3ccccc3nc2SCc2nc3ccccc3[nH]2)cc1 has an Activity of 85.51%.
